The source made the active and inactive calls. No cut-off for these calls is given here.
How the values were obtained:
Glucagon receptor [1] = target: T1, Glucagon receptor (Homo sapiens, UniProt P47871); assay: Displacement of [125I]porcine glucagon from human recombinant glucagon receptor expressed in BHK cells by scintillation proximity assay; format: cell-based
Homo sapiens [2] = species: Homo sapiens; assay: Selectivity for human recombinant glucagon receptor over human GLP1R
Homo sapiens [3] = species: Homo sapiens; assay: Selectivity ratio of IC50 for human recombinant glucagon receptor to IC50 for human recombinant GIPR
How it was run: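 Competition binding of compounds to recombinant human glucagon and GIP receptors on BHK cell membranes, run in parallel as a scintillation proximity assay and, for selected compounds, as a membrane filtration assay.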

[4] = target: T2, Gastric inhibitory polypeptide receptor (Homo sapiens, UniProt P48546); assay: Displacement of [125I]porcine GIP from human recombinant GIPR receptor expressed in BHK cells by scintillation proximity assay; format: cell-based
T2 sequence (P48546 whole entry): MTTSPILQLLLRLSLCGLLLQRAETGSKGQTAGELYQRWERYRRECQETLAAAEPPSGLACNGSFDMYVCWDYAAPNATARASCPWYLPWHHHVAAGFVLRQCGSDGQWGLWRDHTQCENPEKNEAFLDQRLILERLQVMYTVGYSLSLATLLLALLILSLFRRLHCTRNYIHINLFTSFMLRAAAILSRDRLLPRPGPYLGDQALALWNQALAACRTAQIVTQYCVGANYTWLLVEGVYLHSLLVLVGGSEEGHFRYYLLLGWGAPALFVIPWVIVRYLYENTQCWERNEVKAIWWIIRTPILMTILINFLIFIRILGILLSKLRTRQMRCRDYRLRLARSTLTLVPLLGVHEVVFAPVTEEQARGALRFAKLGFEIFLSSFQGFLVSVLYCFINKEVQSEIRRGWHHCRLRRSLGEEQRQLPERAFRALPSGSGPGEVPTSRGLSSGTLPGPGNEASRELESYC

Glucagon receptor [5] = target: T1, Glucagon receptor; assay: Binding affinity to human recombinant glucagon receptor expressed in BHK cells by membrane filter assay; format: cell-based
[6] = target: T2, Gastric inhibitory polypeptide receptor; assay: Binding affinity to human recombinant GIPR expressed in BHK cells by membrane filter assay; format: cell-based
[7] = Tmax in fasted Sprague-Dawley rat at 1.9 mg/kg, iv and 3.7 mg/kg, po by HTLC-MS/MS analysis; format: ADME, organism-based; settings: in vivo
How it was run: (§1)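 Plasma concentration–time profiles were recorded after separate intravenous and peroral dosing at the per-compound doses listed. T_max is reported in min alongside C_max (ng/mL), intravenous half-life and clearance ((mL/min)/kg).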

[8] = Half life in fasted Sprague-Dawley rat plasma at 1.9 mg/kg, iv by HTLC-MS/MS analysis; format: ADME, organism-based; design: dose 1.9 mg/kg, route intravenous
How it was run: (§2)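 Rats were dosed intravenously and perorally in separate arms, and plasma concentration-time profiles were obtained. Half-life was taken from the iv arm. Clearance, oral bioavailability, Cmax and Tmax were derived from the profiles.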

[9] = Oral bioavailability in fasted Sprague-Dawley rat at 3.7 mg/kg by HTLC-MS/MS analysis; format: ADME, organism-based; settings: in vivo
How it was run: (§3)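 Separate intravenous and peroral dosing arms per compound, with plasma concentration followed against time. Oral bioavailability (F_po) is reported per compound together with the intravenous half-life and clearance. The dose used for each arm is listed per compound.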

[10] = Clearance in fasted Sprague-Dawley rat at 1.9 mg/kg, iv and 3.7 mg/kg, po by HTLC-MS/MS analysis; format: ADME, organism-based; settings: in vivo; how it was run: as §2
[11] = Cmax in fasted Sprague-Dawley rat at 1.9 mg/kg, iv and 3.7 mg/kg, po by HTLC-MS/MS analysis; format: ADME, organism-based; settings: in vivo; how it was run: as §2
[12] = Cmax in fasted Sprague-Dawley rat at 1.66mg/kg, iv and 3 mg/kg, po; format: ADME, organism-based; design: dose 3 mg/kg, route oral; settings: in vivo; how it was run: as §2
[13] = Half life in fasted Sprague-Dawley rat plasma at 1.66 mg/kg, iv by HTLC-MS/MS analysis; format: ADME, organism-based; design: dose 1.66 mg/kg, route intravenous; how it was run: as §2
[14] = Clearance in fasted Sprague-Dawley rat at 1.66 mg/kg, iv and 3 mg/kg, po; format: ADME, organism-based; settings: in vivo; how it was run: as §2
[15] = Tmax in fasted Sprague-Dawley rat at 1.6mg/kg, iv and 3 mg/kg, po; format: ADME, organism-based; design: dose 3 mg/kg, route oral; settings: in vivo; how it was run: as §1
[16] = Oral bioavailability in fasted Sprague-Dawley rat at 3 mg/kg by HTLC-MS/MS analysis; format: ADME, organism-based; settings: in vivo; how it was run: as §3
[17] = Half life in fasted Beagle dog at 0.25 mg/kg, iv; format: ADME, organism-based, Canis lupus familiaris; design: dose 0.25 mg/kg, route intravenous; settings: in vivo
How it was run: (§4)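 Dogs were dosed at 0.25 mg/kg iv and 0.5 mg/kg po, and plasma concentration was followed over time. Half-life came from the iv arm; clearance, Cmax and Tmax were also derived.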

[18] = Binding affinity to glucagon receptor in dog liver membrane by membrane filter assay; format: cell membranes, Canis lupus familiaris
[19] = Tmax in fasted Sprague-Dawley rat at 1.6 mg/kg, iv and 3.15 mg/kg, po by HTLC-MS/MS analysis; format: ADME, organism-based; settings: in vivo; how it was run: as §1
Hepatocyte [20] = assay: Inhibition of glucagon-stimulated glucose production in rat primary hepatocytes; format: functional, cell-based
[21] = Half life in fasted Sprague-Dawley rat plasma at 1.6 mg/kg, iv by HTLC-MS/MS analysis; format: ADME, organism-based; design: dose 1.6 mg/kg, route intravenous; how it was run: as §2
[22] = Oral bioavailability in fasted Sprague-Dawley rat at 3.15 mg/kg by HTLC-MS/MS analysis; format: ADME, organism-based; settings: in vivo; how it was run: as §3
[23] = Cmax in fasted Beagle dog at 0.25 mg/kg, iv and 0.5 mg/kg, po; format: ADME, organism-based, Canis lupus familiaris; settings: in vivo; how it was run: as §4
[24] = Binding affinity to glucagon receptor in monkey liver membrane by membrane filter assay; format: cell membranes, Macaca mulatta
[25] = Binding affinity to glucagon receptor in rabbit liver membrane by membrane filter assay; format: cell membranes, Oryctolagus cuniculus
Hepatocyte [26] = assay: Inhibition of glucagon-stimulated glucose production in human primary hepatocytes preincubated for 10 mins before glucagon addition by NADH-linked hexokinase assay; format: functional, cell-based
How it was run: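 Cultured primary human hepatocytes were preincubated with compound for 10 min, then glycogenolysis was induced with 5 nM glucagon for 60 min. Glucose in the medium was measured against basal glycogenolysis. Albumin was present in the assay medium. IC50 was calculated from four experiments, mean ± SEM.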

[27] = Binding affinity to glucagon receptor in pig liver membrane by membrane filter assay; format: cell membranes, Sus scrofa
[28] = Tmax in fasted Beagle dog at 0.25 mg/kg, iv and 0.5 mg/kg, po; format: ADME, organism-based, Canis lupus familiaris; settings: in vivo; how it was run: as §1
[29] = Clearance in fasted Sprague-Dawley rat at 1.6 mg/kg, iv and 3.15 mg/kg, po by HTLC-MS/MS analysis; format: ADME, organism-based; settings: in vivo; how it was run: as §2
[30] = Cmax in fasted Sprague-Dawley rat at 1.6 mg/kg, iv and 3.15 mg/kg, po by HTLC-MS/MS analysis; format: ADME, organism-based; settings: in vivo; how it was run: as §2
Glucagon receptor [31] = target: Glucagon receptor (Rattus norvegicus, UniProt P30082); assay: Binding affinity to glucagon receptor in rat liver membrane by membrane filter assay; format: cell membranes
Glucagon receptor [32] = target: Glucagon receptor (Mus musculus, UniProt Q61606); assay: Binding affinity to glucagon receptor in mouse liver membrane by membrane filter assay; format: cell membranes
[33] = Clearance in fasted Beagle dog at 0.25 mg/kg, iv and 0.5 mg/kg, po; format: ADME, organism-based, Canis lupus familiaris; settings: in vivo; how it was run: as §4
[34] = Oral bioavailability in fasted Beagle dog at 0.5 mg/kg; format: ADME, organism-based, Canis lupus familiaris; settings: in vivo; how it was run: as §3

T1 sequence (P47871 whole entry): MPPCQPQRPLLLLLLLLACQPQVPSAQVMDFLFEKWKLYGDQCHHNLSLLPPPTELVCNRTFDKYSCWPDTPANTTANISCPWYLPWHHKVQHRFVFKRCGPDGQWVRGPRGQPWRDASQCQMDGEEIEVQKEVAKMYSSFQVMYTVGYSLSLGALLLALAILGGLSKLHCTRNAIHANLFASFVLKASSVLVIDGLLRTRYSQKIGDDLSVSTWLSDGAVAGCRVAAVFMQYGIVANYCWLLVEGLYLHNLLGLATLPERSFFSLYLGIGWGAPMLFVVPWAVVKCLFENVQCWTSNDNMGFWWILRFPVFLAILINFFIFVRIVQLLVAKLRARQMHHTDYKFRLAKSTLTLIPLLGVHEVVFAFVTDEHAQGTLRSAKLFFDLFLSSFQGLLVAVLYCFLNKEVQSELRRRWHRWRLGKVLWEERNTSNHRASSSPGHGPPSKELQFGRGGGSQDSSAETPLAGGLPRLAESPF
Sequence of Glucagon receptor (Mus musculus, UniProt Q61606) (Q61606 whole entry): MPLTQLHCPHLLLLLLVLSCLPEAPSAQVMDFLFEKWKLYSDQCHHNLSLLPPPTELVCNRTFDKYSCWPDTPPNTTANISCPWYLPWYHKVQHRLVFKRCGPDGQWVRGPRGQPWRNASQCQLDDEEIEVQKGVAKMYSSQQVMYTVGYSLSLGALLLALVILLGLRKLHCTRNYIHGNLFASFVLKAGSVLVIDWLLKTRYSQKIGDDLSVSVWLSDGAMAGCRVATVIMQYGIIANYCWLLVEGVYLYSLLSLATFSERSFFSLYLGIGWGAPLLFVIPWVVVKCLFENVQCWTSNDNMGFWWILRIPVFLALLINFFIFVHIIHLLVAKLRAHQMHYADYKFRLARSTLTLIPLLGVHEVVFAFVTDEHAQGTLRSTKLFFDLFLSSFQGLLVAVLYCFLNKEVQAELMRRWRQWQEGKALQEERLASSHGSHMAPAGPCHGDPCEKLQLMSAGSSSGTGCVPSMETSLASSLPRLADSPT
Sequence of Glucagon receptor (Rattus norvegicus, UniProt P30082) (P30082 whole entry): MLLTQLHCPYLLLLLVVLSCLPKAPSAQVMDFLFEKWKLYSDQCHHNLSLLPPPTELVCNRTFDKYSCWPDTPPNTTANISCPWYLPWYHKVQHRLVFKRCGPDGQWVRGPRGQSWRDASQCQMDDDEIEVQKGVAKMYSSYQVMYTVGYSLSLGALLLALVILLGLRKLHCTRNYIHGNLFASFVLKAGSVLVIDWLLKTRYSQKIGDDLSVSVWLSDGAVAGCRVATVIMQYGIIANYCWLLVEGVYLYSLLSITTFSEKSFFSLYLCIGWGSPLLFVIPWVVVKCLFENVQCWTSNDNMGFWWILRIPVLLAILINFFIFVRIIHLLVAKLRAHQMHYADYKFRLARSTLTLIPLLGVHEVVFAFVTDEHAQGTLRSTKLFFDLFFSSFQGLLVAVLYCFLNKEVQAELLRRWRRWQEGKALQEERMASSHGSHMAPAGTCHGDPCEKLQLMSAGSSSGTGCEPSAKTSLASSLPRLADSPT

SMILES | IC50 (Glucagon receptor [1]) | fold change (FC) (Homo sapiens [2]) | fold change (FC) (Homo sapiens [3]) | IC50 [4] | also measured
O=C(O)CCNC(=O)c1ccc(CN(c2ccc(C3=CCCCC3)cc2)c2nc(-c3ccc(Cl)cc3)c(-c3ccccc3)s2)cc1 | 86 nM | > 50 | 5 | 1000 nM | 
O=C(O)CCNC(=O)c1ccc(CN(c2ccc3c(c2)CCC3)c2nc(-c3ccc(Cl)c(Cl)c3)cs2)cc1 | 99 nM | > 50 | 5 | 638 nM | 
O=C(O)CCNC(=O)c1ccc(CN(c2ccc(SC(F)(F)F)cc2)c2nc(-c3ccc(C(F)(F)F)cc3)cs2)cc1 | 34 nM | > 50 | 5 | 777 nM | 
COc1ccccc1-c1csc(N(Cc2ccc(C(=O)NCCC(=O)O)cc2)c2ccc(SC(F)(F)F)cc2)n1 | 420 nM | > 50 | 5 | > 1000 nM | 
Cc1cc(N(Cc2ccc(C(=O)NCCC(=O)O)cc2)c2nc(-c3ccc(C(F)(F)F)cc3)cs2)ccc1C(C)C | 119 nM | > 50 | 5 | 633 nM | IC50 (Glucagon receptor [5]): 93 nM; IC50 [6]: 293 nM
O=C(O)CCNC(=O)c1ccc(CN(c2ccc(C3=CCCCC3)cc2)c2nc(-c3ccccc3)cs2)cc1 | 130 nM | > 50 | 5 | 389 nM | Tmax [7]: 1.5 h; half-life [8]: 0.617 h; bioavailability [9]: 5%; clearance [10]: 35 mL/min/kg; Cmax [11]: 94 ng/mL
O=C(O)CCNC(=O)c1ccc(N(Cc2ccc3c(c2)Cc2ccccc2-3)c2nc(-c3ccc(OC(F)(F)F)cc3)cs2)cc1 | 81 nM | > 50 | 5 | 732 nM | Cmax [12]: 82 ng/mL; half-life [13]: 0.767 h; clearance [14]: 31 mL/min/kg; Tmax [15]: 1.5 h; bioavailability [16]: 13%
O=C(O)CCNC(=O)c1ccc(CN(c2ccc3c(c2)CCCC3)c2nc(-c3ccc(Cl)c(Cl)c3)cs2)cc1 | 79 nM | > 50 | 5 | 830 nM | half-life [17]: 2.07 h; IC50 [18]: 81 nM; Tmax [19]: 1 h; inhibition (Hepatocyte [20]): inactive; half-life [21]: 1.73 h; bioavailability [22]: 36%; Cmax [23]: 1190 ng/mL; IC50 (Glucagon receptor [5]): 54 nM; IC50 [24]: 55 nM; IC50 [25]: 1900 nM; IC50 (Hepatocyte [26]): 4000 nM; IC50 [27]: 3300 nM; Tmax [28]: 0.85 h; clearance [29]: 5 mL/min/kg; Cmax [30]: 1180 ng/mL; IC50 (Glucagon receptor [31]): 1600 nM; IC50 [6]: 390 nM; IC50 (Glucagon receptor [32]): 452 nM; clearance [33]: 1.44 mL/min/kg; bioavailability [34]: 92%
O=C(O)CCNC(=O)c1ccc(CN(c2nc(-c3ccc(Cl)c(Cl)c3)cs2)C2CCCc3ccccc32)cc1 (configuration not stated) | 531 nM | > 50 | 5 | 1110 nM | 
Cc1cc(N(Cc2ccc(C(=O)NCCC(=O)O)cc2)c2nc(-c3cc(C(F)(F)F)cc(C(F)(F)F)c3)cs2)ccc1C(C)C | 131 nM | > 50 | 5 | 584 nM | 

— ChEMBL document CHEMBL1138494, “Human glucagon receptor antagonists with thiazole cores. A novel series with superior pharmacokinetic properties” (J Med Chem, 2009)
